Reference: ChEMBL document CHEMBL1777748 (Bioorg Med Chem Lett, 2011)
Calls of active or inactive are those of the source. The calls are words filed in the database; no cut-off is given here.

Experiments:
[1] = Intrinsic clearance in rat hepatocytes assessed per 1 x 10^6 cells
[2] = target: T1, Prostaglandin D2 receptor 2 (Homo sapiens, UniProt Q9Y5Y4); experiment: Displacement of [3H]-PGD2 from CRTh2 receptor by scintillation proximity assay
T1 sequence (Q9Y5Y4 whole entry): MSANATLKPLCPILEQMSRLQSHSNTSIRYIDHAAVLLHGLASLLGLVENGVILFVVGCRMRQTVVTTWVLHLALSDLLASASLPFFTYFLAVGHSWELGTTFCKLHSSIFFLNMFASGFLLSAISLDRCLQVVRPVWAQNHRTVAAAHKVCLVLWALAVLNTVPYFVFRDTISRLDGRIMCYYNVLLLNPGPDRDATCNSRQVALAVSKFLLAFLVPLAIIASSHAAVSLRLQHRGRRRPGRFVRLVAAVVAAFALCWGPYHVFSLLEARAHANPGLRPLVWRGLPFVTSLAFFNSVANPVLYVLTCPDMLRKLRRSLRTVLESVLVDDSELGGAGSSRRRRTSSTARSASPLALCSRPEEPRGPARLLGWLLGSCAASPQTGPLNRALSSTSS

[3] = Lipophilicity, log D of the compound at pH 7.4; settings: buffer
[4] = Intrinsic clearance in human liver microsomes
[5] = target: T2, Prostaglandin D2 receptor 2 (Homo sapiens) (UniProt Q9Y5Y4); experiment: Displacement of [3H]-PGD2 from CRTh2 receptor at 10 uM by scintillation proximity assay
T2 sequence (whole entry): T1 sequence (Q9Y5Y4 whole entry)
Procedure, shortened: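 Scintillation proximity binding with [3H]-PGD2 as radioligand; reported values are means of more than 2 measurements.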

[6] = target: T2, Prostaglandin D2 receptor 2 (Homo sapiens); experiment: Partial agonist activity at human CRTh2 receptor expressed in HEK cells assessed as stimulation of calcium flux; type: functional, cell-based; settings: HEK293
[7] = target: T1, Prostaglandin D2 receptor 2; experiment: Antagonist activity at human CRTh2 receptor expressed in HEK cells assessed as inhibition of PGD2-induced calcium flux; type: functional, cell-based, HEK293
Procedure, shortened: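 PGD2-driven Ca2+ flux in HEK cells transfected with human CRTh2, read as antagonism of the response.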

[8] = target: T2, Prostaglandin D2 receptor 2 (Homo sapiens); settings: HEK293, 10 uM

SMILES | hepatocyte CLint [1] | IC50 [2] | microsomal CLint ([4]; liver microsomes) | further results
CCS(=O)(=O)c1ccc(-c2cc(C(F)(F)F)ccc2O[C@@H](C)C(=O)O)c(C)c1 | 10 µL/min/1e6 cells | 355 nM | – | –
CCSc1ccc(-c2cc(C(F)(F)F)ccc2OCC(=O)O)cc1 | – | 8.9 nM | – | –
Cc1ccc(C#N)cc1-c1cc(C(F)(F)F)ccc1OCC(=O)O | < 3 µL/min/1e6 cells | 0.2 nM | – | logD [3]: 0.2; microsomal CLint ([4]; microsomes): < 3 µL/min/mg
N#Cc1cccc(-c2cc(C(F)(F)F)ccc2OCC(=O)O)c1 | < 3 µL/min/1e6 cells | < 0.4 nM | < 3 µL/min/mg | logD [3]: 0.1
CS(=O)(=O)c1ccc(-c2cc(C(F)(F)F)ccc2OCC(=O)O)c(Cl)c1 | – | 0.2 nM | – | –
O=C(O)COc1ccccc1-c1ccccc1 | – | – | – | inhibition [5]: 41%
CN(c1ccc(-c2cc(C(F)(F)F)ccc2OCC(=O)O)cc1)S(C)(=O)=O | < 3 µL/min/1e6 cells | 0.8 nM | 13 µL/min/mg | –
O=C(O)COc1ccc(Cl)cc1-c1ccccc1 | – | 251 nM | – | –
CS(=O)(=O)c1ccc(-c2cc(C(F)(F)F)ccc2OCC(=O)O)cc1 | < 3 µL/min/1e6 cells | 36 nM | < 3 µL/min/mg | Activity [6]: Active
N#Cc1ccc(-c2cc(C(F)(F)F)ccc2OCC(=O)O)cc1 | – | 126 nM | – | –
CCS(=O)(=O)c1ccc(-c2cc(C(F)(F)F)ccc2CCC(=O)O)c(C)c1 | 25 µL/min/1e6 cells | 2.5 nM | < 4 µL/min/mg | –
Cc1ccc(OCC(=O)O)c(-c2ccccc2)c1 | < 3 µL/min/1e6 cells | 794 nM | 12 µL/min/mg | IC50 [7]: 708 nM
CCCCOc1ccccc1-c1cc(C(F)(F)F)ccc1OCC(=O)O | 9 µL/min/1e6 cells | 10 nM | 6 µL/min/mg | –
CCS(=O)(=O)c1ccc(-c2cc(C(F)(F)F)ccc2OCC(N)=O)c(C)c1 | 29 µL/min/1e6 cells | 5650 nM | < 3 µL/min/mg | logD [3]: 2.8
CCS(=O)(=O)c1ccc(-c2cc(C(F)(F)F)ccc2OC(C)(C)C(=O)O)c(C)c1 | – | 3980 nM | – | –
O=C(O)COc1ccc(C(F)(F)F)cc1-c1ccc(Cl)cc1 | < 3 µL/min/1e6 cells | 50 nM | 11 µL/min/mg | logD [3]: 0.9
CCS(=O)(=O)c1cccc(-c2cc(C(F)(F)F)ccc2OCC(=O)O)c1 | < 3 µL/min/1e6 cells | 56 nM | 12 µL/min/mg | –
N#Cc1ccc(OCC(=O)O)c(-c2ccccc2)c1 | < 3 µL/min/1e6 cells | 355 nM | 6 µL/min/mg | IC50 [7]: 251 nM
CN(c1ccc(-c2cc(F)ccc2OCC(=O)O)c(Cl)c1)S(C)(=O)=O | – | 2.2 nM | – | –
N#Cc1ccc(F)c(-c2cc(C(F)(F)F)ccc2OCC(=O)O)c1 | < 3 µL/min/1e6 cells | 0.2 nM | – | microsomal CLint ([4]; microsomes): < 4 µL/min/mg
O=C(O)COc1ccc(C(F)(F)F)cc1-c1ccccc1-c1ccccc1 | 20 µL/min/1e6 cells | 2 nM | – | logD [3]: 1.4; microsomal CLint ([4]; microsomes): < 3 µL/min/mg
CCS(=O)(=O)c1ccc(-c2cc(C(F)(F)F)ccc2O[C@H](C)C(=O)O)c(Cl)c1 | < 3 µL/min/1e6 cells | 0.6 nM | < 3 µL/min/mg | logD [3]: 0

SMILES | hepatocyte CLint [1] | IC50 [2] | microsomal CLint ([4]; liver microsomes) | further results
CCS(=O)(=O)c1ccc(-c2cc(Cl)ccc2OCC(=O)O)cc1 | < 3 µL/min/1e6 cells | 19 nM | 7 µL/min/mg | –
CCc1ccc(OCC(=O)O)c(-c2ccc(S(C)(=O)=O)cc2)c1 | 13 µL/min/1e6 cells | – | – | microsomal CLint ([4]; microsomes): < 3 µL/min/mg
CS(=O)(=O)c1ccc(-c2cc(Cl)ccc2OCC(=O)O)c(Cl)c1 | 5 µL/min/1e6 cells | 0.6 nM | 10 µL/min/mg | –
CCS(=O)(=O)c1ccc(-c2cc(Cl)ccc2OCC(=O)O)c(C)c1 | – | 4.1 nM | – | –
O=C(O)COc1ccc([N+](=O)[O-])cc1-c1ccccc1 | – | 251 nM | – | IC50 [7]: 178 nM
CCC(Oc1ccc(C(F)(F)F)cc1-c1ccc(S(=O)(=O)CC)cc1C)C(=O)O (centres undefined) | – | 178 nM | – | logD [3]: 0.3
O=C(O)COc1ccc(Br)cc1-c1ccccc1 | 7 µL/min/1e6 cells | 316 nM | < 3 µL/min/mg | IC50 [7]: 158 nM
O=C(O)COc1ccc(C(F)(F)F)cc1-c1ccc2c(c1)CCS2(=O)=O | 13 µL/min/1e6 cells | 126 nM | 6 µL/min/mg | –
CCS(=O)(=O)c1ccc(-c2cc(Cl)ccc2OCC(=O)O)c(Cl)c1 | < 3 µL/min/1e6 cells | 1.5 nM | 7 µL/min/mg | –
CCS(=O)(=O)c1ccc(-c2cc(C(F)(F)F)ccc2OCC(=O)O)c(Cl)c1 | < 5 µL/min/1e6 cells | 0.3 nM | < 3 µL/min/mg | –
CN(c1ccc(-c2cc(C(F)(F)F)ccc2OCC(=O)O)c(Cl)c1)S(C)(=O)=O | – | 0.1 nM | – | –
CCN(CC)S(=O)(=O)c1ccc(-c2cc(C(F)(F)F)ccc2OCC(=O)O)cc1 | 18 µL/min/1e6 cells | 1.3 nM | 9 µL/min/mg | logD [3]: 0.7
C[C@@H](Oc1ccc(C(F)(F)F)cc1-c1cccc(C#N)c1)C(=O)O | < 5 µL/min/1e6 cells | 0.6 nM | < 3 µL/min/mg | –
CCS(=O)(=O)c1ccc(-c2cc(Cl)ccc2OCC(=O)O)c(C(F)(F)F)c1 | – | 293 nM | – | –
CS(=O)(=O)c1ccc(OCC(=O)O)c(-c2ccccc2)c1 | 6 µL/min/1e6 cells | 541 nM | < 3 µL/min/mg | Activity [6]: Active
CCS(=O)(=O)c1ccc(-c2cc(C(F)(F)F)ccc2O[C@H](C)C(=O)O)c(C)c1 | 23 µL/min/1e6 cells | 1.6 nM | < 3 µL/min/mg | –
O=C(O)COc1ccc(-c2nccs2)cc1-c1ccccc1 | – | 1780 nM | – | IC50 [7]: 501 nM
CCS(=O)(=O)c1ccc(-c2cc(C(F)(F)F)ccc2OCc2nnn[nH]2)c(C)c1 | – | 891 nM | – | –
Cc1cc(N(C)S(C)(=O)=O)ccc1-c1cc(C(F)(F)F)ccc1OCC(=O)O | < 3 µL/min/1e6 cells | 0.4 nM | < 3 µL/min/mg | –
Nc1ccc(OCC(=O)O)c(-c2ccccc2)c1 | 64 µL/min/1e6 cells | 8910 nM | < 3 µL/min/mg | inhibition [8]: 17%
COc1ccc(-c2cc(C(F)(F)F)ccc2OCC(=O)O)cc1 | 47 µL/min/1e6 cells | 251 nM | 12 µL/min/mg | logD [3]: 0.3
CCS(=O)(=O)c1ccc(-c2cc(Cl)ccc2OCC(=O)O)c(F)c1 | 4 µL/min/1e6 cells | 7.9 nM | – | microsomal CLint ([4]; microsomes): < 3 µL/min/mg
